Reference: article PMC5656813 (Arthritis & Rheumatology (Hoboken, N.j.), 2017)

Legend:
JAK‐1 relative to JAK‐2 = settings: human whole blood assays; cited from earlier work
[1] = Studies 1 and 2, steady‐state plasma PK of filgotinib and its major metabolite; format: in vivo, human; settings: for Cmax / Tmax / AUC: human, plasma, oral
Summary of the method: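 RA patients on stable methotrexate took oral test compound or placebo capsules for 4 weeks: 200 mg once daily or 100 mg twice daily (study 1), or 30, 75, 150 or 300 mg once daily (study 2). In a subset (12 and 15 patients), plasma parent and major metabolite were sampled predose and 1, 2, 3, 5 and 8 h after the morning dose, at week 2 or 4. Descriptive statistics were calculated by dose.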

RA patients = experiment: Study 2, treatment‐emergent adverse events; format: in vivo, human
Summary of the method: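 Both double-blind, placebo-controlled trials in RA patients on stable MTX. Oral capsules daily for 4 weeks, with 7–10-day follow-up: 200 mg once daily or 100 mg twice daily (study 1); 30, 75, 150 or 300 mg once daily (study 2). At every visit: AEs, vital signs, hematology, serum biochemistry, coagulation and urinalysis. EKG at baseline and follow-up, plus week 4 in study 1. Safety population, descriptive treatment-emergent AE summaries.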

- dose proportionality of PK ([1]; 30–300 mg range): essentially dose proportional
- Cmax ([1]; 30 mg): 0.0716 µg/mL
- Tmax ([1]; 30 mg): 1 h
- AUC ([1]; 30 mg, AUCtau of filgotinib, steady state, 30 mg once daily, study 2, arithmetic mean (coefficient of variation)): 1.34 µg·h/mL
- Cmax ([1]; 75 mg): 0.492 µg/mL
- Cmax ([1]; 100 mg): 0.73 µg/mL
- AUC ([1]; 100 mg, AUCtau of filgotinib, steady state, 100 mg twice daily, study 1, arithmetic mean (coefficient of variation)): 2.47 µg·h/mL
- Cmax ([1]; 150 mg): 1.16 µg/mL
- Tmax ([1]; 150 mg): 1 h
- AUC ([1]; 150 mg, AUCtau of filgotinib, steady state, 150 mg once daily, study 2, arithmetic mean (coefficient of variation)): 6.44 µg·h/mL
- AUC ([1]; 150 mg, AUCtau, other 4 patients, 150 mg once daily, study 2): 4.79 to 5.29 µg·h/mL
- Cmax ([1]; 200 mg): 1.43 µg/mL
- AUC ([1]; 200 mg, AUCtau of filgotinib, steady state, 200 mg once daily, study 1, arithmetic mean (coefficient of variation)): 5.38 µg·h/mL
- Cmax ([1]; 300 mg): 1.34 µg/mL
- AUC ([1]; 300 mg, AUCtau of filgotinib, steady state, 300 mg once daily, study 2, arithmetic mean (coefficient of variation)): 7.71 µg·h/mL
- time of dosing to attain steady state ([1]; in vivo): ≤ 2 days
SMILES: O=C(Nc1nc2cccc(-c3ccc(CN4CCS(=O)(=O)CC4)cc3)n2n1)C1CC1 [Filgotinib]
- selectivity for inhibition of JAK‐1 relative to JAK‐2 (JAK‐1 relative to JAK‐2): ~30 fold
- treatment-related TEAE: Abdominal discomfort (RA patients; 30 mg once daily): 0 number (%) of patients
- treatment-related TEAE: Abdominal pain, upper (RA patients; 30 mg once daily): 0 number (%) of patients
- treatment-related TEAE: Aspartate aminotransferase increased (RA patients; 30 mg once daily): 1 (5.9) number (%) of patients
- treatment-related TEAE: Blood amylase increased (RA patients; 30 mg once daily): 0 number (%) of patients
- treatment-related TEAE: Blood and lymphatic system disorders (RA patients; 30 mg once daily): 0 number (%) of patients
- treatment-related TEAE: Blood triglycerides increased (RA patients; 30 mg once daily): 1 (5.9) number (%) of patients
- treatment-related TEAE: Cystitis, noninfectious (RA patients; 30 mg once daily): 0 number (%) of patients
- treatment-related TEAE: Duodenogastric reflux (RA patients; 30 mg once daily): 0 number (%) of patients
- treatment-related TEAE: Ear and labyrinth disorders (RA patients; 30 mg once daily): 0 number (%) of patients
- treatment-related TEAE: Gastrointestinal disorders (RA patients; 30 mg once daily): 1 (5.9) number (%) of patients
- treatment-related TEAE: Gastrointestinal pain (RA patients; 30 mg once daily): 0 number (%) of patients
- treatment-related TEAE: General disorders and administration site reactions (RA patients; 30 mg once daily): 0 number (%) of patients
- treatment-related TEAE: Gingival bleeding (RA patients; 30 mg once daily): 0 number (%) of patients
- treatment-related TEAE: Infections and infestations (RA patients; 30 mg once daily): 0 number (%) of patients
- treatment-related TEAE: Laboratory findings (RA patients; 30 mg once daily): 2 (11.8) number (%) of patients
- treatment-related TEAE: Lipase increased (RA patients; 30 mg once daily): 0 number (%) of patients
- treatment-related TEAE: Musculoskeletal and connective tissue disorders (RA patients; 30 mg once daily): 0 number (%) of patients
- treatment-related TEAE: Nervous system disorders (RA patients; 30 mg once daily): 0 number (%) of patients
- treatment-related TEAE: Renal and urinary disorders (RA patients; 30 mg once daily): 0 number (%) of patients
- treatment-related TEAE: Abdominal discomfort (RA patients; 75 mg once daily): 0 number (%) of patients
- treatment-related TEAE: Abdominal pain, upper (RA patients; 75 mg once daily): 0 number (%) of patients
- treatment-related TEAE: Aspartate aminotransferase increased (RA patients; 75 mg once daily): 0 number (%) of patients
- treatment-related TEAE: Blood amylase increased (RA patients; 75 mg once daily): 0 number (%) of patients
- treatment-related TEAE: Blood and lymphatic system disorders (RA patients; 75 mg once daily): 1 (4.5) number (%) of patients
- treatment-related TEAE: Blood triglycerides increased (RA patients; 75 mg once daily): 0 number (%) of patients
- treatment-related TEAE: Cystitis, noninfectious (RA patients; 75 mg once daily): 0 number (%) of patients
- treatment-related TEAE: Duodenogastric reflux (RA patients; 75 mg once daily): 1 (4.5) number (%) of patients
- treatment-related TEAE: Ear and labyrinth disorders (RA patients; 75 mg once daily): 0 number (%) of patients
- treatment-related TEAE: Gastrointestinal disorders (RA patients; 75 mg once daily): 2 (9.1) number (%) of patients
- treatment-related TEAE: Gastrointestinal pain (RA patients; 75 mg once daily): 0 number (%) of patients
- treatment-related TEAE: General disorders and administration site reactions (RA patients; 75 mg once daily): 0 number (%) of patients
- treatment-related TEAE: Gingival bleeding (RA patients; 75 mg once daily): 1 (4.5) number (%) of patients
- treatment-related TEAE: Infections and infestations (RA patients; 75 mg once daily): 0 number (%) of patients
- treatment-related TEAE: Laboratory findings (RA patients; 75 mg once daily): 0 number (%) of patients
- treatment-related TEAE: Lipase increased (RA patients; 75 mg once daily): 0 number (%) of patients
- treatment-related TEAE: Musculoskeletal and connective tissue disorders (RA patients; 75 mg once daily): 0 number (%) of patients
- treatment-related TEAE: Nervous system disorders (RA patients; 75 mg once daily): 0 number (%) of patients
- treatment-related TEAE: Renal and urinary disorders (RA patients; 75 mg once daily): 0 number (%) of patients
- treatment-related TEAE: Abdominal discomfort (RA patients; 150 mg once daily): 0 number (%) of patients
- treatment-related TEAE: Abdominal pain, upper (RA patients; 150 mg once daily): 0 number (%) of patients
- treatment-related TEAE: Aspartate aminotransferase increased (RA patients; 150 mg once daily): 0 number (%) of patients
- treatment-related TEAE: Blood amylase increased (RA patients; 150 mg once daily): 0 number (%) of patients
- treatment-related TEAE: Blood and lymphatic system disorders (RA patients; 150 mg once daily): 0 number (%) of patients
- treatment-related TEAE: Blood triglycerides increased (RA patients; 150 mg once daily): 0 number (%) of patients
- treatment-related TEAE: Cystitis, noninfectious (RA patients; 150 mg once daily): 0 number (%) of patients
- treatment-related TEAE: Duodenogastric reflux (RA patients; 150 mg once daily): 0 number (%) of patients
- treatment-related TEAE: Ear and labyrinth disorders (RA patients; 150 mg once daily): 0 number (%) of patients
- treatment-related TEAE: Gastrointestinal disorders (RA patients; 150 mg once daily): 1 (6.7) number (%) of patients
- treatment-related TEAE: Gastrointestinal pain (RA patients; 150 mg once daily): 0 number (%) of patients
- treatment-related TEAE: General disorders and administration site reactions (RA patients; 150 mg once daily): 0 number (%) of patients
- treatment-related TEAE: Gingival bleeding (RA patients; 150 mg once daily): 0 number (%) of patients
- treatment-related TEAE: Infections and infestations (RA patients; 150 mg once daily): 0 number (%) of patients
- treatment-related TEAE: Laboratory findings (RA patients; 150 mg once daily): 0 number (%) of patients
- treatment-related TEAE: Lipase increased (RA patients; 150 mg once daily): 0 number (%) of patients
